Where “and” joins values, the source holds several entries; their conditions need not be identical. Equal values may be shown once.
System: U2OS
Assay: Multiplex assay against U2OS
Assay type: toxicity, cell-based
Conditions: human
In short: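 On a CQ1 microscope at 37°C and 5% CO2, live cells were imaged after compound addition. They had been stained at seeding with Hoechst33342, BioTracker Green Microtubule Cytoskeleton Dye, MitoTracker Red and Annexin V Alexa Fluor 680. CellPathfinder machine-learning gating assigned cells to Hoechst high-intensity objects or normal cells, normal cells to healthy, pyknosed or fragmented nuclei, and pyknosed cells to mitotic or apoptotic. Tubulin, mitochondrial-mass and membrane-permeability phenotypes are per cents of healthy-nucleus cells.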

[1] = 12 h, 1 µM, compound concentration 1 uM
[2] = 12 h, 10 µM, compound concentration 10 uM
[3] = 24 h, 1 µM, compound concentration 1 uM
[4] = 24 h, 10 µM, compound concentration 10 uM
[5] = 48 h, 1 µM, compound concentration 1 uM
[6] = 48 h, 10 µM, compound concentration 10 uM

## CN(C)CCOc1ccc(/C(=C(/CCCO)c2ccccc2)c2ccc(O)cc2)cc1
[1]
  Population Apoptotic (%): 43.75% and 21.88%
  Population Fragmented Nuclei (%): 1.53% and 1.8%
  Population Healthy Nuclei (%): 90.31% and 79.04%
  Population Hoechst High Intensity Objects (%): 0%
  Population Membrane Permeable-Phenotype (%): 2.26% and 4.55%
  Population Mitotic Cells (%): 56.25% and 78.12%
  Population Normal (%): 100%
  Population Pyknosed Nuclei (%): 8.16% and 19.16%
  Population Tubulin-Different-Phenotype (%): 2.54% and 2.27%
  Total Cell Count: 392 and 167
[2]
  Population Apoptotic (%): 30.43% and 23.08%
  Population Fragmented Nuclei (%): 2.02% and 2.16%
  Population Healthy Nuclei (%): 71.39% and 69.78%
  Population Hoechst High Intensity Objects (%): 0%
  Population Membrane Permeable-Phenotype (%): 13.77% and 36.08%
  Population Mitotic Cells (%): 69.57% and 76.92%
  Population Normal (%): 100%
  Population Pyknosed Nuclei (%): 26.59% and 28.06%
  Population Tubulin-Different-Phenotype (%): 60.73% and 38.14%
  Total Cell Count: 346 and 139
[3]
  Population Apoptotic (%): 35.85% and 30.56%
  Population Fragmented Nuclei (%): 0.75% and 3.24%
  Population Healthy Nuclei (%): 89.35% and 80.09%
  Population Hoechst High Intensity Objects (%): 0%
  Population Membrane Permeable-Phenotype (%): 0.63% and 4.05%
  Population Mitotic Cells (%): 64.15% and 69.44%
  Population Normal (%): 100%
  Population Pyknosed Nuclei (%): 9.91% and 16.67%
  Population Tubulin-Different-Phenotype (%): 1.67% and 1.16%
  Total Cell Count: 535 and 216
[4]
  Population Apoptotic (%): 44.63% and 34.25%
  Population Fragmented Nuclei (%): 2.92% and 1.89%
  Population Healthy Nuclei (%): 67.64% and 52.2%
  Population Hoechst High Intensity Objects (%): 0%
  Population Membrane Permeable-Phenotype (%): 12.23% and 26.51%
  Population Mitotic Cells (%): 55.37% and 65.75%
  Population Normal (%): 100%
  Population Pyknosed Nuclei (%): 29.44% and 45.91%
  Population Tubulin-Different-Phenotype (%): 51.08% and 46.99%
  Total Cell Count: 411 and 159
[5]
  Population Apoptotic (%): 42.71% and 56.25%
  Population Fragmented Nuclei (%): 2% and 2.61%
  Population Healthy Nuclei (%): 87.88% and 81.7%
  Population Hoechst High Intensity Objects (%): 0.11% and 0%
  Population Membrane Permeable-Phenotype (%): 1.2% and 2%
  Population Mitotic Cells (%): 57.29% and 43.75%
  Population Normal (%): 99.89% and 100%
  Population Pyknosed Nuclei (%): 10.12% and 15.69%
  Population Tubulin-Different-Phenotype (%): 2.28% and 1.6%
[6]
  Population Apoptotic (%): 54.89% and 66.67%
  Population Fragmented Nuclei (%): 4.64% and 2.86%
  Population Healthy Nuclei (%): 74.08% and 49.14%
  Population Hoechst High Intensity Objects (%): 0%
  Population Mitotic Cells (%): 45.11% and 33.33%
  Population Normal (%): 100%
  Population Pyknosed Nuclei (%): 21.28% and 48%
  Population Tubulin-Different-Phenotype (%): 26.13% and 55.81%

## CC(C)C[C@H](NC(=O)c1cc2ccccc2s1)C(=O)N1CCN(C(=O)[C@H](CO)NS(=O)(=O)c2ccc(Cl)cc2Cl)CC1
[1]
  Population Apoptotic (%): 71.76% and 81.82%
  Population Fragmented Nuclei (%): 5.1% and 6.74%
  Population Healthy Nuclei (%): 61.48% and 56.18%
  Population Hoechst High Intensity Objects (%): 0%
  Population Membrane Permeable-Phenotype (%): 5.39% and 4%
  Population Mitotic Cells (%): 28.24% and 18.18%
  Population Normal (%): 100%
  Population Pyknosed Nuclei (%): 33.42% and 37.08%
  Population Tubulin-Different-Phenotype (%): 4.56% and 4%
[2]
  Population Apoptotic (%): 55.1% and 50.79%
  Population Fragmented Nuclei (%): 2% and 2.9%
  Population Healthy Nuclei (%): 65.33% and 51.45%
  Population Hoechst High Intensity Objects (%): 0%
  Population Membrane Permeable-Phenotype (%): 69.39% and 39.44%
  Population Mitochondria Different-Phenotype (%): 30.61% and 87.32%
  Population Mitotic Cells (%): 44.9% and 49.21%
  Population Normal (%): 100%
  Population Pyknosed Nuclei (%): 32.67% and 45.65%
  Population Tubulin-Different-Phenotype (%): 98.47% and 95.77%
  Total Cell Count: 300 and 138
[3]
  Population Apoptotic (%): 71.76% and 90.91%
  Population Fragmented Nuclei (%): 4.78% and 1.14%
  Population Healthy Nuclei (%): 65.38% and 61.36%
  Population Hoechst High Intensity Objects (%): 0%
  Population Membrane Permeable-Phenotype (%): 4.18% and 5.56%
  Population Normal (%): 100%
  Population Pyknosed Nuclei (%): 29.84% and 37.5%
  Population Tubulin-Different-Phenotype (%): 4.88% and 3.7%
[4]
  Population Apoptotic (%): 65.59% and 62.96%
  Population Fragmented Nuclei (%): 2.48% and 4.41%
  Population Healthy Nuclei (%): 64.54% and 55.88%
  Population Hoechst High Intensity Objects (%): 0%
  Population Membrane Permeable-Phenotype (%): 34.07% and 32.89%
  Population Mitochondria Different-Phenotype (%): 52.75% and 88.16%
  Population Mitotic Cells (%): 34.41% and 37.04%
  Population Normal (%): 100%
  Population Pyknosed Nuclei (%): 32.98% and 39.71%
  Population Tubulin-Different-Phenotype (%): 95.6% and 81.58%
  Total Cell Count: 282 and 136
[5]
  Population Apoptotic (%): 77.39% and 79.17%
  Population Fragmented Nuclei (%): 3.97% and 6.03%
  Population Healthy Nuclei (%): 79.75% and 73.28%
  Population Hoechst High Intensity Objects (%): 0%
  Population Membrane Permeable-Phenotype (%): 5.15% and 10.59%
  Population Mitotic Cells (%): 22.61% and 20.83%
  Population Normal (%): 100%
  Population Pyknosed Nuclei (%): 16.29% and 20.69%
  Population Tubulin-Different-Phenotype (%): 5.51% and 4.71%
[6]
  Population Apoptotic (%): 78.7% and 70%
  Population Fragmented Nuclei (%): 3.93% and 4.11%
  Population Healthy Nuclei (%): 63.44% and 54.79%
  Population Hoechst High Intensity Objects (%): 0%
  Population Membrane Permeable-Phenotype (%): 29.05% and 32.5%
  Population Mitochondria Different-Phenotype (%): 43.33% and 62.5%
  Population Mitotic Cells (%): 21.3% and 30%
  Population Normal (%): 100%
  Population Pyknosed Nuclei (%): 32.63% and 41.1%
  Population Tubulin-Different-Phenotype (%): 92.38% and 80%
  Total Cell Count: 331 and 146

— ChEMBL document CHEMBL5724801, “EUbOPEN Chemogenomics Library - Multiplex” (2024)
